We go through 58 molecules from ChEMBL document CHEMBL1144032, “Potent antagonists of the CCR2b receptor. Part 3: SAR of the (R)-3-aminopyrrolidine series” (Bioorg Med Chem Lett, 2008).

Calls of active or inactive are those of the source. The rule behind the calls is not given here.

Assay [1] deals with T1, C-C chemokine receptor type 2 (Homo sapiens, UniProt P41597). As to the kind of experiment: Displacement of [125I]MCP1 from human CCR2b in THP1 cells. The class given is cell-based, THP-1. The method, boiled down: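 Radioligand competition with [125I]-MCP-1 on THP-1 cells. IC50 taken from dose-response curves built from duplicate points; where SD is given, value is mean of at least three independent experiments.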
Target sequence in this assay (P41597 whole entry): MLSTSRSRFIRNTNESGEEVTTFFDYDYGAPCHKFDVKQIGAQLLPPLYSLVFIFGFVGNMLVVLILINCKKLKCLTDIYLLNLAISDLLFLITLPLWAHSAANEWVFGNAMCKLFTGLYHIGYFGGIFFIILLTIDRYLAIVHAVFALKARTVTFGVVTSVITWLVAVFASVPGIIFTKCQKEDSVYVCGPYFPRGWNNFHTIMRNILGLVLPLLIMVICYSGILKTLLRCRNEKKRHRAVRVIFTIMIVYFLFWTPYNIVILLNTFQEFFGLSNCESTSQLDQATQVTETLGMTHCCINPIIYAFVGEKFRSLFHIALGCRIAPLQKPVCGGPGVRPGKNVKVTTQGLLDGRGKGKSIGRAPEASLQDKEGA

Assay [2] deals with T1, C-C chemokine receptor type 2. As to the kind of experiment: Antagonist activity at human CCR2 in THP1 cells assessed as inhibition of calcium flux in absence of MCP1. The conditions noted are these: THP-1. In kind it is functional, cell-based. Background: Calcium assays in cells follow changes in intracellular calcium, usually with a dye or a luminescent sensor.
Target sequence in this assay (P41597 whole entry, looked up): as the sequence (P41597 whole entry) above
The target of assay [3] is T2, C-C chemokine receptor type 1 (Homo sapiens, UniProt P32246).
T2 sequence (P32246 whole entry): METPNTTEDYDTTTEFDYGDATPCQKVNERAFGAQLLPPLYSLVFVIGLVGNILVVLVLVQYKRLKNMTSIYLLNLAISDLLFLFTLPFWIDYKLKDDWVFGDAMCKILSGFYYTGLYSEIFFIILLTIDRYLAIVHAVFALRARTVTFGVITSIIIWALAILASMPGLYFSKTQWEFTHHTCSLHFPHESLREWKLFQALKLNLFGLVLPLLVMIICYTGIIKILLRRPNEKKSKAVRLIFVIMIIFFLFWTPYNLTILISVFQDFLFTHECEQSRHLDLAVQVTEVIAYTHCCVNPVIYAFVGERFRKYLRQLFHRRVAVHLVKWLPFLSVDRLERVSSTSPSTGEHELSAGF
As to the kind of experiment: Displacement of [125I]MIP-1alpha from human CCR1 in THP cells. Background: Displacement assays read how much labelled ligand stays bound in the presence of the test substance.

In assay [4] the target is T3, C-C chemokine receptor type 1 (Homo sapiens) (UniProt P32246).
T3 sequence (whole entry): T2 sequence (P32246 whole entry)
Briefly: Displacement of [125I]MIP-1alpha from human CCR1 in THP cells at 1 uM.

For assay [5], the target named is T1, C-C chemokine receptor type 2. Briefly: Displacement of [125I]MCP1 from human CCR2b in HEK293 cells. In kind it is cell-based. Summed up: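 Competition for [125I]-MCP-1 binding on HEK293 cells transfected with human CCR2b receptor.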
Target sequence in this assay (P41597 whole entry): as the sequence (P41597 whole entry) above
Assay [6] shares this target. Briefly: Antagonist activity at human CCR2 in THP1 cells assessed as inhibition of MCP1-induced calcium flux. The class given is functional, cell-based, THP-1. The method, boiled down:
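THP-1 cells grown in HBSS loading buffer with 1% FBS and 20 mM HEPES, spun down, then loaded 30 min with Fluo-3 AM (2 million cells/mL, 4 µM dye, 20 mM HEPES, 0.1% BSA, 5 mM probenecid). Washed three times into HEPES/NaCl/glucose buffer with 2.5 mM probenecid, 1.25 mM CaCl2 and 0.1% BSA; 150,000 cells/well. Compound added 3 min before 10^-7 M human MCP-1; intracellular Ca2+ read by FLIPR.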
Target sequence in this assay (P41597 whole entry): as the sequence (P41597 whole entry) above

`O=C(CNC(=O)c1ccc(Cl)cc1)N[C@@H]1CCN(Cc2ccc(Cl)cc2)C1` displayed a concentration for half-maximal inhibition (IC50) in assay [1] of over 5000 nM.

Take `Nc1ccc(C(F)(F)F)cc1C(=O)NCC(=O)N[C@@H]1CCN(Cc2ccc(Cl)cc2)C1`: the result in assay [2] was inactive. Moreover, the half-maximal inhibitory concentration (IC50) is over 1000 nM in assay [3], 45 nM in assay [5], 23.1 nM in assay [6] and 26 nM in assay [1]. In assay [4], this molecule gave an inhibition of 25%.

As to `Nc1ccc([N+](=O)[O-])cc1C(=O)NCC(=O)N[C@@H]1CCN(Cc2ccc(Cl)cc2)C1`, the IC50 in assay [1] turned out to be 208 nM.

In assay [1], `O=C(CNC(=O)c1ccccc1C(F)(F)F)N[C@@H]1CCN(Cc2ccc(Cl)cc2)C1` showed an IC50 of over 10000 nM.

As for `Nc1cc(CN2CC[C@@H](NC(=O)CNC(=O)c3cc(C(F)(F)F)ccc3N)C2)ccc1Cl`, in assay [1], the IC50 turned out to be 4.1 nM.

In assay [1], `O=C(CNC(=O)c1cccc(OC(F)(F)F)c1)N[C@@H]1CCN(Cc2ccc(Cl)cc2)C1` had a half-maximal inhibitory concentration (IC50) of 489 nM.

In assay [1], `Cc1cccc(CN2CC[C@@H](NC(=O)CNC(=O)c3cccc(C(F)(F)F)c3)C2)c1` came in with an IC50 of 3100 nM.

As for `Nc1cc(CN2CC[C@@H](NC(=O)CNC(=O)c3cc(C(F)(F)F)ccc3N)C2)ccc1O`, the IC50 in assay [1] amounted to 14 nM.

For `Cc1ccc(C(=O)NCC(=O)N[C@@H]2CCN(Cc3ccc(Cl)cc3)C2)cc1`, the half-inhibitory concentration (IC50) in assay [1] amounted to 10000 nM.

`COc1cccc(CN2CC[C@@H](NC(=O)CNC(=O)c3cccc(C(F)(F)F)c3)C2)c1` gave a half-inhibitory concentration (IC50) in assay [1] of 3170 nM.

With `O=C(CNC(=O)c1cccc(C(F)(F)F)c1)N[C@@H]1CCN(Cc2ccc(F)cc2)C1`, the IC50 in assay [1] was 960 nM.

In the case of `O=C(CNC(=O)c1ccccc1Cl)N[C@@H]1CCN(Cc2ccc(Cl)cc2)C1`, the IC50 in assay [1] was over 10000 nM.

With `COc1ccc(CN2CC[C@@H](NC(=O)CNC(=O)c3cc(C(F)(F)F)ccc3N)C2)cc1`, the IC50 in assay [1] amounted to 20 nM.

For the molecule `O=C(CNC(=O)c1cccc([N+](=O)[O-])c1)N[C@@H]1CCN(Cc2ccc(Cl)cc2)C1`, the IC50 in assay [1] was 832 nM.

In assay [1], `Nc1cccc(C(=O)NCC(=O)N[C@@H]2CCN(Cc3ccc(Cl)cc3)C2)c1` came in with an IC50 of over 10000 nM.

`C=Cc1ccc(CN2CC[C@@H](NC(=O)CNC(=O)c3cc(C(F)(F)F)ccc3N)C2)cc1` registered an IC50 in assay [1] of 19 nM.

The molecule `O=C(CNC(=O)c1cccc(C(F)(F)F)c1)N[C@@H]1CCN(Cc2cccc(Cl)c2)C1` had an IC50 in assay [1] of over 5000 nM.

In assay [1], `C=Cc1ccc(CN2CC[C@@H](NC(=O)CNC(=O)c3cccc(C(F)(F)F)c3)C2)cc1` had a half-inhibitory concentration (IC50) of 121 nM.

`COc1cccc(C(=O)NCC(=O)N[C@@H]2CCN(Cc3ccc(Cl)cc3)C2)c1` came in with an IC50 in assay [1] of over 10000 nM.

Turning to `O=C(CNC(=O)c1cccc(C(F)(F)F)c1)N[C@@H]1CCN(Cc2ccc(Cl)cc2Cl)C1`, the half-inhibitory concentration (IC50) in assay [1] turned out to be 300 nM.

In assay [1], `COc1cc(CN2CC[C@@H](NC(=O)CNC(=O)c3cc(C(F)(F)F)ccc3N)C2)ccc1O` yielded a half-maximal inhibitory concentration (IC50) of 39 nM.

Molecule `Cc1ccc(CN2CC[C@@H](NC(=O)CNC(=O)c3cc(C(F)(F)F)ccc3N)C2)cc1` had an IC50 in assay [1] of 20 nM.

For `O=C(CNC(=O)c1cccc(F)c1)N[C@@H]1CCN(Cc2ccc(Cl)cc2)C1`, in assay [1], the IC50 was determined as 4330 nM.

Molecule `Nc1ccc(Cl)cc1C(=O)NCC(=O)N[C@@H]1CCN(Cc2ccc(Cl)cc2)C1` displayed a concentration for half-maximal inhibition (IC50) in assay [1] of 730 nM.

As for `CCc1ccc(CN2CC[C@@H](NC(=O)CNC(=O)c3cccc(C(F)(F)F)c3)C2)cc1`, in assay [1], the concentration for half-maximal inhibition (IC50) came out at 59 nM.

Molecule `N#Cc1ccc(CN2CC[C@@H](NC(=O)CNC(=O)c3cccc(C(F)(F)F)c3)C2)cc1` had an IC50 in assay [1] of 2650 nM.

Consider `Cc1ccc(CN2CC[C@@H](NC(=O)CNC(=O)c3cc(C(F)(F)F)ccc3N)C2)c(C)c1`, for which the result in assay [2] was inactive. The IC50 in assay [6] came to 7.5 nM; in assay [1] it was 3.2 nM.

With `Nc1ccc(C(F)(F)F)cc1C(=O)NCC(=O)N[C@@H]1CCN(Cc2ccc(O)cc2)C1`, the IC50 in assay [1] turned out to be 42 nM.

As for `CCc1ccc(CN2CC[C@@H](NC(=O)CNC(=O)c3cc(C(F)(F)F)ccc3N)C2)cc1`, in assay [2], the outcome was inactive. For the same molecule, the 50% inhibitory concentration (IC50) in assay [6] was found to be 5.3 nM; in assay [1], 11 nM.

For the molecule `O=C(CNC(=O)c1cccc(C(F)(F)F)c1)N[C@@H]1CCN(Cc2ccc(Br)cc2)C1`, the IC50 in assay [1] was determined as 166 nM.

As for `COc1ccc(CN2CC[C@@H](NC(=O)CNC(=O)c3cc(C(F)(F)F)ccc3N)C2)cc1N`, in assay [1], the IC50 came to 5.3 nM.

For `O=C(CNC(=O)c1cccc(C(F)(F)F)c1)N[C@@H]1CCN(Cc2ccc([N+](=O)[O-])cc2)C1`, the half-inhibitory concentration (IC50) in assay [1] amounted to 1550 nM.

Regarding `COc1ccc(CN2CC[C@@H](NC(=O)CNC(=O)c3cccc(C(F)(F)F)c3)C2)cc1`, the IC50 in assay [1] came out at 114 nM.

`Cc1cccc(C(=O)NCC(=O)N[C@@H]2CCN(Cc3ccc(Cl)cc3)C2)c1`: the 50% inhibitory concentration (IC50) in assay [1] stood at 2380 nM.

Molecule `O=C(CNC(=O)c1ccc(C(F)(F)F)cc1)N[C@@H]1CCN(Cc2ccc(Cl)cc2)C1` had an IC50 in assay [1] of over 5000 nM.

In assay [1], `O=C(CNC(=O)c1cccc(Br)c1)N[C@@H]1CCN(Cc2ccc(Cl)cc2)C1` came in with an IC50 of 785 nM.

`Cc1ccccc1C(=O)NCC(=O)N[C@@H]1CCN(Cc2ccc(Cl)cc2)C1` gave a half-inhibitory concentration (IC50) in assay [1] of over 10000 nM.

As for `Nc1ccc(OC(F)(F)F)cc1C(=O)NCC(=O)N[C@@H]1CCN(Cc2ccc(Cl)cc2)C1`, the IC50 in assay [1] came to 88 nM.

Molecule `Nc1ccc(Br)cc1C(=O)NCC(=O)N[C@@H]1CCN(Cc2ccc(Cl)cc2)C1` displayed an IC50 in assay [1] of 643 nM.

With `O=C(CNC(=O)c1ccccc1)N[C@@H]1CCN(Cc2ccc(Cl)cc2)C1`, the IC50 in assay [1] was over 10000 nM.

In the case of `O=C(CNC(=O)c1cccc(C(F)(F)F)c1)N[C@@H]1CCN(Cc2ccccc2Cl)C1`, in assay [1], the IC50 is 630 nM.

With `CC(=O)Nc1ccc(CN2CC[C@@H](NC(=O)CNC(=O)c3cccc(C(F)(F)F)c3)C2)cc1`, in assay [1], the IC50 was 305 nM.

With `Cc1ccc(CN2CC[C@@H](NC(=O)CNC(=O)c3cccc(C(F)(F)F)c3)C2)cc1`, in assay [2], the outcome was inactive. In addition, the IC50 in assay [6] was 64 nM; in assay [1], 116 nM.

`Nc1ccc(C(F)(F)F)cc1C(=O)NCC(=O)N[C@@H]1CCN(Cc2ccc(Cl)cc2Cl)C1` returned an IC50 in assay [1] of 96 nM.

In turn, `O=C(CNC(=O)c1cccc(C(F)(F)F)c1)N[C@@H]1CCN(Cc2ccccc2-c2ccc3ccccc3c2)C1` had an IC50 in assay [1] of 759 nM.

For `O=C(CNC(=O)c1cccc(C(F)(F)F)c1)N[C@@H]1CCN(Cc2ccc(OC(F)(F)F)cc2)C1`, in assay [1], the half-maximal inhibitory concentration (IC50) was 610 nM.

In assay [1], `CSc1ccc(CN2CC[C@@H](NC(=O)CNC(=O)c3cccc(C(F)(F)F)c3)C2)cc1` gave an IC50 of 204 nM.

With `N#Cc1cccc(C(=O)NCC(=O)N[C@@H]2CCN(Cc3ccc(Cl)cc3)C2)c1`, the half-maximal inhibitory concentration (IC50) in assay [1] was over 10000 nM.

Turning to `COc1ccccc1CN1CC[C@@H](NC(=O)CNC(=O)c2cccc(C(F)(F)F)c2)C1`, in assay [1], the IC50 was 1360 nM.

As for `O=C(CNC(=O)c1cccc(C(F)(F)F)c1)N[C@@H]1CCN(Cc2ccc(O)cc2)C1`, the result in assay [2] was inactive. Moreover, the figures for the IC50 in assay [6] and in assay [1] were 365 nM and 226 nM, respectively.

Consider `Cc1ccccc1CN1CC[C@@H](NC(=O)CNC(=O)c2cccc(C(F)(F)F)c2)C1`, for which, in assay [1], the IC50 stood at 960 nM.

As for `COc1cc(CN2CC[C@@H](NC(=O)CNC(=O)c3cccc(C(F)(F)F)c3)C2)ccc1O`, in assay [1], the 50% inhibitory concentration (IC50) was 153 nM.

The molecule `COc1ccc(CN2CC[C@@H](NC(=O)CNC(=O)c3cc(C(F)(F)F)ccc3N)C2)cc1O` had an IC50 in assay [1] of 53 nM.

In turn, `Nc1ccccc1C(=O)NCC(=O)N[C@@H]1CCN(Cc2ccc(Cl)cc2)C1` came in with an IC50 in assay [1] of over 10000 nM.

Molecule `Cc1ccc(CN2CC[C@@H](NC(=O)CNC(=O)c3cc(C(F)(F)F)ccc3N)C2)cc1N` displayed a concentration for half-maximal inhibition (IC50) in assay [1] of 6.1 nM.

In turn, `O=C(CNC(=O)c1cccc(C(F)(F)F)c1)N[C@@H]1CCN(Cc2ccccc2)C1` registered an IC50 in assay [1] of 690 nM.

Consider `O=C(CNC(=O)c1cccc(Cl)c1)N[C@@H]1CCN(Cc2ccc(Cl)cc2)C1`, for which, in assay [1], the IC50 was 2400 nM.

With `Nc1ccc(I)cc1C(=O)NCC(=O)N[C@@H]1CCN(Cc2ccc(Cl)cc2)C1`, the IC50 in assay [1] was 308 nM.

A word on the IC50: it is the concentration that gives 50% inhibition. For orientation: inhibition means the percentage by which the read-out fell short of the control. A high value points to a strong effect.
